For assay [1], the target named is T1, Metabotropic glutamate receptor 4 (Rattus norvegicus, UniProt P31423). The assay is described as follows: Agonist activity at rat mGlu4 receptor expressed in HEK293 cells assessed as IP1 accumulation by IP-One functional assay. It counts as cell-based. Put shortly:
(§1)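 HEK293 cells were transiently electroporated with the rat receptor plus a chimeric Gi/Gq protein for PLC coupling and EAAC1. Medium was replaced by Glutamax at least 2 h before agonist. IP1 accumulation was measured by HTRF 24 h post-transfection, at least in duplicate. EC50 ± SEM came from n = 4−6 experiments.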

For assay [2], the target named is T2, Metabotropic glutamate receptor 2 (Rattus norvegicus, UniProt P31421). In words: Agonist activity at rat mGlu2 receptor expressed in HEK293 cells assessed as IP1 accumulation by IP-One functional assay. It counts as cell-based. Put shortly:
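HEK293 cells were transiently electroporated with the rat receptor plus a chimeric Gi/Gq protein for PLC coupling and EAAC1. Medium was replaced by Glutamax at least 2 h before agonist. IP1 accumulation was measured by HTRF 24 h post-transfection, at least in duplicate.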

The target of assay [3] is T3, Excitatory amino acid transporter 1 (Homo sapiens, UniProt P43003). The assay is described as follows: Substrate activity at human EAAT1 assessed as [3H]Asp uptake measured up to 300 uM.
T3 sequence (P43003 whole entry): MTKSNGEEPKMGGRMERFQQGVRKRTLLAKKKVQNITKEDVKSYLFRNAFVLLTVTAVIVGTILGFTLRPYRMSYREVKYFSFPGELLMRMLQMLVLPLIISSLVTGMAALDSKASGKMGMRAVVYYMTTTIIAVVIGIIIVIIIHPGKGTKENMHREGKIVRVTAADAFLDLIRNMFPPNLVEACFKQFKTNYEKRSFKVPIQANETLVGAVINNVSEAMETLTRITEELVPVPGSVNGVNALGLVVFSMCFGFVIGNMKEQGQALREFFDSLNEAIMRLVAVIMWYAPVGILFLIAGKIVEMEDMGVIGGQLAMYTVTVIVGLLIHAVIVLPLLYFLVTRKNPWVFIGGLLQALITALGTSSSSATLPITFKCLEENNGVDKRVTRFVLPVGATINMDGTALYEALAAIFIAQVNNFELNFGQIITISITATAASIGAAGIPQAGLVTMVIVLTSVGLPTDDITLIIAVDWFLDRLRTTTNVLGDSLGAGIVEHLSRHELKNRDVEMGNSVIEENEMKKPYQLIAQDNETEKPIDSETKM
Assay [4] has as its target T4, Metabotropic glutamate receptor 1 (Rattus norvegicus, UniProt P23385). In words: Agonist activity at rat mGlu1 receptor expressed in HEK293 cells assessed as IP1 accumulation by IP-One functional assay. It counts as cell-based. Put shortly:
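Rat group I receptor transiently electroporated into HEK293 with the EAAC1 glutamate transporter; medium switched to Glutamax at least 2 h before stimulation. IP1 was read by HTRF (IP-One kit) 24 h after transfection. Runs were at least in duplicate, with EC50 ± SEM from n = 4−6 experiments.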

Assay [5] concerns the target T5, Excitatory amino acid transporter 3 (Homo sapiens, UniProt P43005).
T5 sequence (P43005 whole entry): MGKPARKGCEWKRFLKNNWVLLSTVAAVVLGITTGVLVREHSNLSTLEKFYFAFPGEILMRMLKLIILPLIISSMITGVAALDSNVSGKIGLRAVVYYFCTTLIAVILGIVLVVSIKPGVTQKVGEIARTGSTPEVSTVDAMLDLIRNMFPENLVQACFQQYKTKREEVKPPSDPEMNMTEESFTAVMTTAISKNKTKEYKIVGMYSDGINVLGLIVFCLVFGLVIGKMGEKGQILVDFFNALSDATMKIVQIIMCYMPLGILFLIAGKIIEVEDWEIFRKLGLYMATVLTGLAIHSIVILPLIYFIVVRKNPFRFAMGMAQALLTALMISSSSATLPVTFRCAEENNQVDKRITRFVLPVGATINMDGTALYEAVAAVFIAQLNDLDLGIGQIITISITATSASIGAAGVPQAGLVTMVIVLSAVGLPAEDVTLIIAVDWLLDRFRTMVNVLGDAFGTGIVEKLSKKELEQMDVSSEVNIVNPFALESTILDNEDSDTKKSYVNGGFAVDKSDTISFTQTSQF
In words: Inhibition of human EAAT3 assessed as [3H]Asp uptake.

Assay [6] deals with T6, Excitatory amino acid transporter 2 (Homo sapiens, UniProt P43004). In words: Inhibition of human EAAT2 assessed as [3H]Asp uptake.
T6 sequence (P43004 whole entry): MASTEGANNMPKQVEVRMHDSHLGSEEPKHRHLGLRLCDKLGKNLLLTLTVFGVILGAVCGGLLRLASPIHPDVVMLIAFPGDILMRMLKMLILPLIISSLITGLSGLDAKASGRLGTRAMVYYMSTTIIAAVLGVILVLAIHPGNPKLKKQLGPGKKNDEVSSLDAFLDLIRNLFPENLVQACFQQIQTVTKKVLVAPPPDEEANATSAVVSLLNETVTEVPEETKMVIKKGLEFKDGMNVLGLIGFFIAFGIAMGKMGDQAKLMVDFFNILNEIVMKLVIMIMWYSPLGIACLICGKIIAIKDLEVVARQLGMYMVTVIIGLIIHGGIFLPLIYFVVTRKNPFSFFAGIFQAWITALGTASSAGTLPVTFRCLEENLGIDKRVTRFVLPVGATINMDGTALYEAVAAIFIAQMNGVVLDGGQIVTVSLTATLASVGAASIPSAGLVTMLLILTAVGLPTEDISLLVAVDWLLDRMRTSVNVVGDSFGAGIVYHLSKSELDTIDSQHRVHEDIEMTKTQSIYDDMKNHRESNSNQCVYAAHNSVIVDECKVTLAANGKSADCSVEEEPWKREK
A short description of assay [7]: Displacement of [3H]KA from rat synaptosome KA receptor after 60 mins by microplate scintillation counter analysis. Background: In a radioligand displacement assay an active substance lowers the binding of a labelled ligand.
The target of assay [8] is Metabotropic glutamate receptor 6 (Rattus norvegicus, UniProt P35349). In words: Agonist activity at rat mGlu6 receptor expressed in HEK293 cells assessed as IP1 accumulation by IP-One functional assay. It counts as cell-based. Put shortly:
as §1

For assay [9], the target named is Metabotropic glutamate receptor 8 (Rattus norvegicus, UniProt P70579). The assay is described as follows: Agonist activity at rat mGlu8 receptor expressed in HEK293 cells assessed as IP1 accumulation by IP-One functional assay. It counts as cell-based. Put shortly:
as §1

A short description of assay [10]: Displacement of [3H]AMPA from rat synaptosome AMPA receptor after 30 mins by microplate scintillation counter analysis.
Assay [11] deals with T6, Excitatory amino acid transporter 2. In words: Substrate activity at human EAAT2 assessed as [3H]Asp uptake measured up to 300 uM.
Assay [12] concerns the target Glutamate NMDA receptor. The assay is described as follows: Displacement of [3H]CGP from rat synaptosome NMDA receptor after 60 mins by microplate scintillation counter analysis. It counts as protein-complex assay.
Assay [13] concerns the target T7, Metabotropic glutamate receptor 3 (Rattus norvegicus, UniProt P31422). The assay is described as follows: Agonist activity at rat mGlu3 receptor by FRET based mGlu sensor assay. The method, boiled down: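 Receptor carried an N-terminal SNAP-tag and was transfected into HEK293 cells. At 24 h, surface receptors were labelled for 1 h with 100 nM SNAP-Lumi4-Tb (donor) and 60 nM SNAP Green (acceptor), washed three times, then drug was added. Time-resolved FRET was recorded at 520 nm, at least in duplicate. EC50 ± SEM came from n = 4−6 experiments.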

Assay [14] addresses Metabotropic glutamate receptor 7 (Rattus norvegicus, UniProt P35400). In words: Agonist activity at rat mGlu7 receptor expressed in HEK293 cells assessed as IP1 accumulation by IP-One functional assay. It counts as cell-based. The method, boiled down: as §1
Assay [15] addresses T2, Metabotropic glutamate receptor 2. The assay is described as follows: Agonist activity at rat mGlu2 receptor by FRET based mGlu sensor assay. The method, boiled down:
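Receptor carried an N-terminal SNAP-tag and was transfected into HEK293 cells. At 24 h, surface receptors were labelled for 1 h with 100 nM SNAP-Lumi4-Tb (donor) and 60 nM SNAP Green (acceptor), washed three times, then drug was added. Time-resolved FRET was recorded at 520 nm, at least in duplicate.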

The target in assay [16] is T8, Metabotropic glutamate receptor 5 (Rattus norvegicus, UniProt P31424). In words: Agonist activity at rat mGlu5 receptor expressed in HEK293 cells assessed as IP1 accumulation by IP-One functional assay. It counts as cell-based.
T8 sequence (P31424 whole entry): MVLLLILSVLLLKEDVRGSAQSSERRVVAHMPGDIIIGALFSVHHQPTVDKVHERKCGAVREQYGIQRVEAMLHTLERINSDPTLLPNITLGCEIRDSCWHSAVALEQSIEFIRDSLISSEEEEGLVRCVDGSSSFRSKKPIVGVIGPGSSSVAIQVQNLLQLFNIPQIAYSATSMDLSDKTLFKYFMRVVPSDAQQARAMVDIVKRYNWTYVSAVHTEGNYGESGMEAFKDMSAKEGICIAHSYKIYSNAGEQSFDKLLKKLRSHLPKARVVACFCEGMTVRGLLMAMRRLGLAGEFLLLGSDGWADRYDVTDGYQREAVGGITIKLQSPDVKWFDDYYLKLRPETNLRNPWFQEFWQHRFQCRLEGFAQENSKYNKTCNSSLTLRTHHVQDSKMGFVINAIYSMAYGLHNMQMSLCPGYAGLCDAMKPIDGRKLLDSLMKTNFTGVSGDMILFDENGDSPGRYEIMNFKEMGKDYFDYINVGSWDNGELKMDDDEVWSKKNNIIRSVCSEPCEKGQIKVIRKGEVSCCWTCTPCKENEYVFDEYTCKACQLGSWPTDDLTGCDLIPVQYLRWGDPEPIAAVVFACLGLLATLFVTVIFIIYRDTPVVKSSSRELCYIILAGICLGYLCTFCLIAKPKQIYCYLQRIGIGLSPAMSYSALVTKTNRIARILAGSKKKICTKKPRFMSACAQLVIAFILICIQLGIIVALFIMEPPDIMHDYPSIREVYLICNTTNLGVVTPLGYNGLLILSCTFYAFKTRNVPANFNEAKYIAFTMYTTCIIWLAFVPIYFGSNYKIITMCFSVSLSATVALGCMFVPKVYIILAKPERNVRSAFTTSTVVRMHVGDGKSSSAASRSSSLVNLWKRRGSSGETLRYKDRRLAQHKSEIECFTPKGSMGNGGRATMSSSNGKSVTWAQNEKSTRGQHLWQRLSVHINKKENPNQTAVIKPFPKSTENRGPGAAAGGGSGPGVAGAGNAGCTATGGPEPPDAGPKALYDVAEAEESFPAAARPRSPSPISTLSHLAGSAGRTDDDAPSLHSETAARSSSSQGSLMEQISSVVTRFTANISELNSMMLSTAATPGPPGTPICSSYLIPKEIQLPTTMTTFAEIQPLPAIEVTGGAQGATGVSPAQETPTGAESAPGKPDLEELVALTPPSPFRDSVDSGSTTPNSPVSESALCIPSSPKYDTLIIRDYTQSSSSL
Assay [17] addresses T3, Excitatory amino acid transporter 1. In words: Inhibition of human EAAT1 assessed as [3H]Asp uptake.
The target in assay [18] is T7, Metabotropic glutamate receptor 3. In words: Agonist activity at rat mGlu3 receptor expressed in HEK293 cells by [35S]GTP-gamma binding assay. It counts as cell-based.
The target in assay [19] is T4, Metabotropic glutamate receptor 1. In words: Agonist activity at rat mGlu1 receptor expressed in HEK293 cells by intracellular Ca2+ mobilization assay. It counts as functional, cell-based.
In assay [20] the target is Metabotropic glutamate receptor 7 (Homo sapiens, UniProt Q14831). In words: Agonist activity at human mGlu7 receptor expressed in HEK293 assessed as inhibition of forskolin stimulated cAMP production. It counts as functional, cell-based. For orientation: cAMP levels reflect the balance of adenylyl cyclase and phosphodiesterase activity.
Sequence of Metabotropic glutamate receptor 7 (Homo sapiens, UniProt Q14831) (Q14831 whole entry): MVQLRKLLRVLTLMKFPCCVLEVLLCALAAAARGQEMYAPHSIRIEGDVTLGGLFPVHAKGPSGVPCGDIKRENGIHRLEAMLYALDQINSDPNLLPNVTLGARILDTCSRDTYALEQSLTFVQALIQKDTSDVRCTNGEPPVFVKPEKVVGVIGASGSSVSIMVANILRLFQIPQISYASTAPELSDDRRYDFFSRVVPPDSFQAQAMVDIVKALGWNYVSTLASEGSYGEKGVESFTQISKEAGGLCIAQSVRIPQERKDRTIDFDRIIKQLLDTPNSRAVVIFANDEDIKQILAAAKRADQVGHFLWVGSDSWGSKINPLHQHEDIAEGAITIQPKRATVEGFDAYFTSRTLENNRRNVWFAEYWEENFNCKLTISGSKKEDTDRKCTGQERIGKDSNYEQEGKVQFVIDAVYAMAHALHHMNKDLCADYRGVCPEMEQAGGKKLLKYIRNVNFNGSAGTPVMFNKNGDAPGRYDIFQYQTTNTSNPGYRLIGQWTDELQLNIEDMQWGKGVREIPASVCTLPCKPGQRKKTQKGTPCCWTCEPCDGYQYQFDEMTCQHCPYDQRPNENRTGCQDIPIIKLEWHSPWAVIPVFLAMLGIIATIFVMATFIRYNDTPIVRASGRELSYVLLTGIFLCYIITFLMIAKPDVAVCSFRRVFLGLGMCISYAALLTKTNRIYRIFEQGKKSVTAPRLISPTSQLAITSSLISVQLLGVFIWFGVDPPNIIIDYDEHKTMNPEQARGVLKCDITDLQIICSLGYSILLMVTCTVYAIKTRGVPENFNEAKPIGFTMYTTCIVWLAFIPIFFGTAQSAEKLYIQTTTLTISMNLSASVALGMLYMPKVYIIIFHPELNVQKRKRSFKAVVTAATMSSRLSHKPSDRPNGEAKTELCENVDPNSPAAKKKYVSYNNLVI
Assay [21] has as its target T8, Metabotropic glutamate receptor 5. In words: Agonist activity at rat mGlu5 receptor expressed in HEK293 cells by intracellular Ca2+ mobilization assay. It counts as functional, cell-based. Background: Calcium flux is commonly read through the fluorescence of an indicator in the cells.
Assay [22] addresses T2, Metabotropic glutamate receptor 2. The assay is described as follows: Agonist activity at rat mGlu2 receptor expressed in HEK293 cells by [35S]GTP-gamma binding assay. It counts as cell-based.
Assay [23] deals with T1, Metabotropic glutamate receptor 4. The assay is described as follows: Agonist activity at rat mGlu4 receptor expressed in HEK293 cells assessed as inhibition of forskolin stimulated cAMP production. It counts as functional, cell-based.

Active and inactive are the calls of the source. The rule behind the calls is not given here.

What is called IC50 is the midpoint of a concentration-inhibition curve. As usually defined, the Ki is the equilibrium dissociation constant of an inhibitor or competing ligand from its target.

T7 sequence (P31422 whole entry): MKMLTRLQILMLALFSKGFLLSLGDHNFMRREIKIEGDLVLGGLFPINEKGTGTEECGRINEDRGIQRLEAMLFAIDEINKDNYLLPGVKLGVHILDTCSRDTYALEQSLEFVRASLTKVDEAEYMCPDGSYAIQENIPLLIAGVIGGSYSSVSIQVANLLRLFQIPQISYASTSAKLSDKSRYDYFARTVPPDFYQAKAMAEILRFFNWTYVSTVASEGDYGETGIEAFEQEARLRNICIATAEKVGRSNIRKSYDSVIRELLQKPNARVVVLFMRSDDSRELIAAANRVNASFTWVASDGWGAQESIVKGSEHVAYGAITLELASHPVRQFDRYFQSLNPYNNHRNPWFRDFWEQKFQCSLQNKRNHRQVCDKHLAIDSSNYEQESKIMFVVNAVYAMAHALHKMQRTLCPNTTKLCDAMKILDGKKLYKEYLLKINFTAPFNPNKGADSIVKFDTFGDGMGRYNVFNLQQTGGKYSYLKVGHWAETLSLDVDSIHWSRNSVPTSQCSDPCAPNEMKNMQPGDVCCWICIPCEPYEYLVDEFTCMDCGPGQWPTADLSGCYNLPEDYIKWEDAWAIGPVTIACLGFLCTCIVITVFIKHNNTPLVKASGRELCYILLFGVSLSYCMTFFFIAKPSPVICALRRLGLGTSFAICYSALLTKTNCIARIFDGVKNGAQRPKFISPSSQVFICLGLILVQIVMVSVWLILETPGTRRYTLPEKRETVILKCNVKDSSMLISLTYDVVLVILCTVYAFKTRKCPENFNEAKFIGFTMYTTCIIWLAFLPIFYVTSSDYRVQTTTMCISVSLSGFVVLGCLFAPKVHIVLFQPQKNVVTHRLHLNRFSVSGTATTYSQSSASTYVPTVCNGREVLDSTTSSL
Sequence of Metabotropic glutamate receptor 7 (Rattus norvegicus, UniProt P35400) (P35400 whole entry): as the sequence (Q14831 whole entry) above, with R5G, A27V, N454H, S488T, A520S, D578N counted along it
T1 sequence (P31423 whole entry): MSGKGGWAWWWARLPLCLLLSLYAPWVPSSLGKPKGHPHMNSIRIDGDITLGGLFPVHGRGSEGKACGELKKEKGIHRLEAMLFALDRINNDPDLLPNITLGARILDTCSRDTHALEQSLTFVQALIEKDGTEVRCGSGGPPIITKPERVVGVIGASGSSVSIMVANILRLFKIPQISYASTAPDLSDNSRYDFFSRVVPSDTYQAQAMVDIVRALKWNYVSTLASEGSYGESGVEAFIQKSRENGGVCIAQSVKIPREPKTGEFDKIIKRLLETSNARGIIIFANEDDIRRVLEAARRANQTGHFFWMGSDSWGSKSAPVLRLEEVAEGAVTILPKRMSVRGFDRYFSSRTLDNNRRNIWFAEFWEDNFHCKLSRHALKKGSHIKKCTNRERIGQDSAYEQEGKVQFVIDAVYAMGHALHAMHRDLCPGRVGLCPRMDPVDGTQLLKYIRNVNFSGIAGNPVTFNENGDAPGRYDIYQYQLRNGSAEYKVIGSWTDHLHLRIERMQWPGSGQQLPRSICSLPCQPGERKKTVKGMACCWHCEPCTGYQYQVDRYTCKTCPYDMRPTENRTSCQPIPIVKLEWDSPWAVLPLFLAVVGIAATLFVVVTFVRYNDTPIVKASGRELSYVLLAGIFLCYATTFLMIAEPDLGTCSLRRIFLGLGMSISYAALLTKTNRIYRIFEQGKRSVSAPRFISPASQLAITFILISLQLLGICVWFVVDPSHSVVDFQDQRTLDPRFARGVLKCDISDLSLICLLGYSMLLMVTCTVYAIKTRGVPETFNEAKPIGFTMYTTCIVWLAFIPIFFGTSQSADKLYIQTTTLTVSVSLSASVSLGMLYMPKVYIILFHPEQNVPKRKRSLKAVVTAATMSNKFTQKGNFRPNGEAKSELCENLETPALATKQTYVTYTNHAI

For `N[C@@H](C[C@@]1(C(=O)O)C[C@H]1C(=O)O)C(=O)O`, the EC50 in assay [1], in [2], in assay [4], in assay [8], in assay [9] and in [13] was over 1000 µM each time. The EC50 in assay [14], in assay [15] and in [16] was over 1000 µM in each case. In addition, the result in [3] and in assay [11] was inactive. The IC50 in [5] was over 300 µM; in [6], over 300 µM; in assay [7], over 100 µM; in assay [10], over 100 µM; in assay [17] it was over 300 µM. The molecule also yielded a Ki in assay [12] of over 100 µM.

For the molecule `N[C@@H](CCP(=O)(O)O)C(=O)O`, the EC50 turned out to be 1.91 µM in assay [8], 0.07 µM in assay [9] (hek293) and 340 µM in assay [14].

`NCC[C@H](C[C@H](N)C(=O)O)C(=O)O`: the EC50 in assay [18], in assay [19], in assay [20], in [21], in [22] (read-out: EC50) and in assay [23] was over 1000 µM each time.

For `N[C@@H](C[C@@H](CCC(=O)NO)C(=O)O)C(=O)O`, the EC50 in [18], in assay [19], in assay [20], in assay [21], in assay [22] (read-out: EC50) and in assay [23] was over 1000 µM throughout.

For the molecule `NCCC[C@H](C[C@H](N)C(=O)O)C(=O)O`, the EC50 in assay [18] is over 1000 µM; in assay [19], over 1000 µM; in assay [20], over 1000 µM; in assay [21], over 1000 µM; in [22] (read-out: EC50), 49 µM; in assay [22] (read-out: pEC50 (converted)), 4.9 µM. Besides, in [23], the EC50 was over 1000 µM.

Take `N[C@@H](C[C@@]1(C(=O)O)C[C@@H]1C(=O)O)C(=O)O`: the EC50 was 2.48 µM in assay [1]; over 1000 µM in assay [2]; over 1000 µM in [4]; 17.8 µM in [8]; 20.8 µM in assay [9]; over 1000 µM in assay [13]. Moreover, the EC50 in assay [14], in [15] and in assay [16] was over 1000 µM throughout. The outcome in assay [3] and in [11] was inactive. Moreover, the IC50 is over 300 µM in [5]; over 300 µM in assay [6]; over 100 µM in [7]; over 100 µM in assay [10]; over 300 µM in [17]. In addition, the Ki in [12] is 15 µM.

Turning to `COC(=O)CC[C@H](C[C@H](N)C(=O)O)C(=O)O`, the EC50 in assay [19], in assay [21], in assay [22] (read-out: EC50) and in assay [23] was over 1000 µM in each case.

On to `N[C@@H](CCC(=O)O)C(=O)O` [GLUTAMIC ACID], for which the EC50 in assay [1] is 9.49 µM; in assay [18] it was 0.06 µM; in assay [8], 65.1 µM; in [9] it was 14 µM; in [20], 1.18 µM; in [13], 3.4 µM.

As to `CCC[C@H](C[C@H](N)C(=O)O)C(=O)O`, the EC50 in [19], in assay [22] (read-out: EC50) and in assay [23] was over 1000 µM each time.

As to `N[C@H](C(=O)O)C1[C@@H](C(=O)O)[C@@H]1C(=O)O` (stereo not given in full), the EC50 came out at 0.08 µM in [13] and 0.35 µM in [15].

With `CN(O)C(=O)CC[C@H](C[C@H](N)C(=O)O)C(=O)O`, the EC50 in assay [18], in assay [19], in assay [20], in [21], in [22] (read-out: EC50) and in assay [23] was over 1000 µM each time.

In the case of `CNC(=O)CC[C@H](C[C@H](N)C(=O)O)C(=O)O`, the EC50 in [19], in assay [21], in [22] (read-out: EC50) and in assay [23] was over 1000 µM throughout.

Take `NC(=O)CC[C@H](C[C@H](N)C(=O)O)C(=O)O`: the EC50 in [19], in assay [21], in [22] (read-out: EC50) and in [23] was over 1000 µM in each case.

In the case of `N[C@@H](C[C@@H](CC(=O)O)C(=O)O)C(=O)O`, the EC50 in assay [18], in assay [19], in assay [20], in assay [21], in assay [22] (read-out: EC50) and in assay [23] was over 1000 µM throughout.

In the case of `N#CCC[C@H](C[C@H](N)C(=O)O)C(=O)O`, the EC50 in [18], in [19], in [20], in assay [21], in assay [22] (read-out: EC50) and in assay [23] was over 1000 µM each time.

For the molecule `CC[C@H](C[C@H](N)C(=O)O)C(=O)O`, the EC50 in [19], in assay [22] (read-out: EC50) and in [23] was over 1000 µM in each case.
